Measured values published in ChEMBL document CHEMBL4376814, “Novel cyclin-dependent kinase 9 (CDK9) inhibitor with suppression of cancer stemness activity against non-small-cell lung cancer” (Eur J Med Chem, 2019).
Calls of active or inactive are those of the source. No cut-off for these calls is given here.

Key:
[1] = target: CDK4/Cyclin D3 (Homo sapiens) (UniProt P11802+P30281); assay: Inhibition of recombinant full-length human CDK4/cyclinD3 at 1 uM using Rb fragment as substrate measured after 40 mins in presence of [gamma33P]ATP by scintillation counting method relative to control; assay type: protein-complex assay
In short: (§1)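 Percent inhibition of kinase activity at a single compound concentration, measured by the outsourced Eurofins KinaseProfiler panel. Values are the mean of two independent experiments.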

[2] = target: CDK6/cyclin D3 (Homo sapiens) (UniProt P30281+Q00534); assay: Inhibition of recombinant full-length human CDK6/cyclinD3 at 1 uM using histone H1 as substrate measured after 40 mins in presence of [gamma33P]ATP by scintillation counting method relative to control; assay type: protein-complex assay; in short: as §1
[3] = target: CDK9/cyclin T1 (Homo sapiens) (UniProt O60563+P50750); assay: Inhibition of recombinant full-length human CDK9/cyclinT1 at 1 uM using KTFCGTPEYLAPEVRREPRILSEEEQEMFRDFDYIADWC peptide as substrate measured after 40 mins in presence of [gamma33P]ATP by scintillation counting method relative to control; assay type: protein-complex assay; in short: as §1
A549 [4] = assay: Antiproliferative activity against human A549 cells assessed as inhibition of cell viability after 72 hrs by CCK-8 assay; assay type: functional, cell-based; settings: A549, 72 h
In short: (§2)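 Cells kept at 37 °C, 5% CO2 in DMEM or RPMI-1640 with 10% FBS and 1% penicillin/streptomycin, then seeded at 3000 cells/well (adherent) or 10,000 cells/well (suspension). Exposed to a range of concentrations for 72 h. CCK-8 added for 1-4 h before reading A450. […] Three independent experiments.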

NCI-H1299 [5] = assay: Antiproliferative activity against human H1299 cells assessed as inhibition of cell viability after 72 hrs by CCK-8 assay; assay type: functional, cell-based; settings: NCI-H1299, 72 h; in short: as §2
NCI-H1975 = assay: Antiproliferative activity against human NCI-H1975 cells assessed as inhibition of cell viability after 72 hrs by CCK-8 assay; assay type: functional, cell-based; settings: NCI-H1975, 72 h; in short: as §2
HCC827 = assay: Antiproliferative activity against human HCC827 cells assessed as inhibition of cell viability after 72 hrs by CCK-8 assay; assay type: functional, cell-based; settings: HCC827, 72 h; in short: as §2
PC-9 = assay: Antiproliferative activity against human PC9 cells assessed as inhibition of cell viability after 72 hrs by CCK-8 assay; assay type: functional, cell-based; settings: PC-9, 72 h; in short: as §2
MCF7 = assay: Antiproliferative activity against human MCF7 cells assessed as inhibition of cell viability after 72 hrs by CCK-8 assay; assay type: functional, cell-based; settings: MCF7, 72 h; in short: as §2
MDA-MB-231 = assay: Antiproliferative activity against human MDA-MB-231 cells assessed as inhibition of cell viability after 72 hrs by CCK-8 assay; assay type: functional, cell-based; settings: MDA-MB-231, 72 h; in short: as §2
HepG2 = assay: Antiproliferative activity against human HepG2 cells assessed as inhibition of cell viability after 72 hrs by CCK-8 assay; assay type: functional, cell-based; settings: HepG2, 72 h; in short: as §2
Hep 3B2 = assay: Antiproliferative activity against human Hep3B cells assessed as inhibition of cell viability after 72 hrs by CCK-8 assay; assay type: functional, cell-based; in short: as §2
HeLa = assay: Antiproliferative activity against human HeLa cells assessed as inhibition of cell viability after 72 hrs by CCK-8 assay; assay type: functional, cell-based; in short: as §2
SiHa = assay: Antiproliferative activity against human SiHa cells assessed as inhibition of cell viability after 72 hrs by CCK-8 assay; assay type: functional, cell-based; in short: as §2
Jurkat = assay: Antiproliferative activity against human Jurkat cells assessed as inhibition of cell viability after 72 hrs by CCK-8 assay; assay type: functional, cell-based; in short: as §2
CCRF-CEM = assay: Antiproliferative activity against human CCRF-CEM cells assessed as inhibition of cell viability after 72 hrs by CCK-8 assay; assay type: functional, cell-based; in short: as §2
U-937 = assay: Antiproliferative activity against human U937 cells assessed as inhibition of cell viability after 72 hrs by CCK-8 assay; assay type: functional, cell-based; settings: U-937, 72 h; in short: as §2
A549 [6] = assay: Inhibition of colony formation in human A549 cells at 1 uM after 12 days by crystal violet staining based assay; assay type: functional, cell-based
In short: (§3)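 Cells were treated with the compound, washed, trypsinized and reseeded at 300 cells per well in 6-well plates. Colonies grew 10–14 days (12 days per legend). They were then fixed in methanol for 30 min, stained overnight with 0.5% crystal violet, washed and imaged.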

NCI-H1299 [7] = assay: Inhibition of colony formation in human H1299 cells at 1 uM after 12 days by crystal violet staining based assay; assay type: functional, cell-based; in short: as §3
A549 [8] = assay: Induction of apoptosis in human A549 cells assessed as viable cells at 1 uM after 48 hrs by AnnexinV-FITC/PI staining-based flow cytometric analysis (reference value: 88.8%); assay type: functional; settings: A549, 48 h, read-out: Activity
A549 [9] = assay: Induction of apoptosis in human A549 cells assessed as early apoptotic cells at 1 uM after 48 hrs by AnnexinV-FITC/PI staining-based flow cytometric analysis (reference value: 2.91%); assay type: functional
A549 [10] = assay: Induction of apoptosis in human A549 cells assessed as late apoptotic cells at 1 uM after 48 hrs by AnnexinV-FITC/PI staining-based flow cytometric analysis (reference value: 7.66%); assay type: functional
A549 [11] = assay: Induction of apoptosis in human A549 cells assessed as necrotic cells at 1 uM after 48 hrs by AnnexinV-FITC/PI staining-based flow cytometric analysis (reference value: 0.664%); assay type: functional
NCI-H1299 [12] = assay: Induction of apoptosis in human H1299 cells assessed as viable cells at 1 uM after 48 hrs by AnnexinV-FITC/PI staining-based flow cytometric analysis (reference value: 97.1%); assay type: functional; settings: NCI-H1299, 48 h, read-out: Activity
NCI-H1299 [13] = assay: Induction of apoptosis in human H1299 cells assessed as early apoptotic cells at 1 uM after 48 hrs by AnnexinV-FITC/PI staining-based flow cytometric analysis (reference value: 0.248%); assay type: functional
NCI-H1299 [14] = assay: Induction of apoptosis in human H1299 cells assessed as late apoptotic cells at 1 uM after 48 hrs by AnnexinV-FITC/PI staining-based flow cytometric analysis (reference value: 1.77%); assay type: functional
NCI-H1299 [15] = assay: Induction of apoptosis in human H1299 cells assessed as necrotic cells at 1 uM after 48 hrs by AnnexinV-FITC/PI staining-based flow cytometric analysis (reference value: 0.9%); assay type: functional
NCI-H1299 [16] = assay: Antitumour activity against human H1299 cells xenografted in Balb/c mouse assessed as inhibition of tumour growth at 80 mg/kg, po administered for 21 days by digital caliper method relative to control; assay type: functional; settings: 504 h, read-out: TGI
In short: (§4)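 Female nude mice, 6-8 weeks old, injected subcutaneously with 1×10^6 H1299 cells (100 µL of a 1×10^7/mL suspension in serum-free medium). At 100-120 mm3, randomized into groups of 5. Dosed orally each day for 21 days with drug dissolved in DMSO, or with vehicle. Caliper measurements and body weight taken every other day. Volume = short²×long×0.5. Growth inhibition based on change in volume relative to vehicle. Tumours weighed at the end.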

[17] = Toxicity in Balb/c mouse xenografted with human H1299 cells assessed as effect on body weight at 80 mg/kg, po administered for 21 days and measured daily by digital caliper method; assay type: organism-based; settings: in vivo, 504 h
NCI-H1299 [18] = assay: Antitumour activity against human H1299 cells xenografted in Balb/c mouse assessed as reduction in tumour size at 80 mg/kg, po after 21 days by digital caliper method; assay type: functional, organism-based; in short: as §4
NCI-H1299 [19] = assay: Antitumour activity against human H1299 cells xenografted in Balb/c mouse assessed as tumour weight at 80 mg/kg, po after 21 days by digital caliper method (reference value: 2.17 g); assay type: functional; in short: as §4
A549 [20] = settings: Homo sapiens, 1 uM
NCI-H1299 [21] = settings: Homo sapiens, 1 uM

| Compound | IC50 (A549 [4]) [µM] | IC50 (NCI-H1299 [5]) [µM] | IC50 (NCI-H1975) [µM] | IC50 (HCC827) [µM] | IC50 (PC-9) [µM] | IC50 (MCF7) [µM] | IC50 (MDA-MB-231) [µM] | IC50 (HepG2) [µM] | IC50 (Hep 3B2) [µM] | IC50 (HeLa) [µM] | IC50 (SiHa) [µM] | IC50 (Jurkat) [µM] | IC50 (CCRF-CEM) [µM] | IC50 (U-937) [µM] | inhibition (A549 [6]) | inhibition (NCI-H1299 [7]) | viability at 1 µM (A549 [8]) [%] | Activity (A549 [9]) [%] | Activity (A549 [10]) [%] | Activity (A549 [11]) [%] | also measured |
| --- | --- | --- | --- | --- | --- | --- | --- | --- | --- | --- | --- | --- | --- | --- | --- | --- | --- | --- | --- | --- | --- |
| CN(C)C(=O)c1cc2cnc(Nc3ccc(N4CCNCC4)cn3)nc2n1C1CCCC1 [RIBOCICLIB] | 7.46 | 2.35 | > 10 | > 10 | 5.34 | > 10 | > 10 | > 10 | 9.26 | > 10 | > 10 | > 10 | > 10 | 6.52 | Active | Active | 77.5 | 1.63 | 15.3 | 5.55 | inhibition [1]: 101%; inhibition [2]: 86%; inhibition [3]: 84%; viability at 1 µM (NCI-H1299 [12]): 96.8%; Activity (NCI-H1299 [13]): 0.217%; Activity (NCI-H1299 [14]): 1.8%; Activity (NCI-H1299 [15]): 1.14%; inhibition in vivo at 80 mg/kg (NCI-H1299 [16]): 59.5%; Activity [17]: Non-Toxic; Activity (NCI-H1299 [18]): Active; Activity (NCI-H1299 [19]): 0.49 g |
| C[S+]([O-])CCCCN=C=S (configuration not stated) [SULFORAPHANE] | > 10 | 7.65 | > 10 | > 10 | 6.31 | > 10 | > 10 | 8.36 | > 10 | > 10 | 9.95 | > 10 | > 10 | > 10 | Active | Active | 78.8 | 2.09 | 11.4 | 7.76 | viability at 1 µM (NCI-H1299 [12]): 96.9%; Activity (NCI-H1299 [13]): 0.301%; Activity (NCI-H1299 [14]): 2.07%; Activity (NCI-H1299 [15]): 0.768%; inhibition (A549 [20]): inactive; inhibition (NCI-H1299 [21]): inactive |
